Each structure is given as a SMILES string. Converted amounts (≈) assume the structure as drawn. The source made the active and inactive calls. No cut-off for these calls is given here.

Consider 14 molecules from ChEMBL document CHEMBL1828624, “Synthesis and antioxidant activity of oxazolyl/thiazolylsulfonylmethyl pyrazoles and isoxazoles” (Eur J Med Chem, 2011).

Assay type in all cases: functional
The subject of assay [1] is Radical scavenging activity. Nature of the assay: Antioxidant activity assessed as DPPH free radical scavenging activity at 50 ug/ml after 30 mins by spectrophotometric analysis relative to control. An outline of the steps:
(§1)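 Compounds in methanol at […] were mixed with 0.004% (w/v) methanolic DPPH. After 30 min at room temperature, absorbance was read at 517 nm against a blank. Percent inhibition was calculated from control (all reagents minus compound) and sample absorbances. Run in triplicate.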

Assay [2] in a line: Antioxidant activity assessed as nitric oxide scavenging activity at 75 ug/ml after 150 mins by Griess method relative to control. The gist of the method:
(§2)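 NO was generated from sodium nitroprusside (10 mM) in phosphate buffer saline (0.2 M, pH 7.4). Compounds were added at […] and incubated 150 min at 25 °C. Percent scavenging was calculated from control (all reagents minus compound) and sample absorbances. Run in triplicate.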
In general terms: Griess reagent forms a coloured azo dye with nitrite.

A short description of assay [3]: Antioxidant activity assessed as hydrogen peroxide scavenging activity at 100 ug/ml relative to control.
For assay [4], the system named is Radical scavenging activity. Nature of the assay: Antioxidant activity assessed as DPPH free radical scavenging activity after 30 mins by spectrophotometric analysis. The gist of the method: as §1
Background: Loss of DPPH colour is used to gauge radical scavenging.

Assay [5] is described as follows: Antioxidant activity assessed as hydrogen peroxide scavenging activity at 50 ug/ml relative to control.
The subject of assay [6] is Radical scavenging activity. Nature of the assay: Antioxidant activity assessed as DPPH free radical scavenging activity at 75 ug/ml after 30 mins by spectrophotometric analysis relative to control. An outline of the steps:
as §1

Assay [7] can be described thus: Antioxidant activity assessed as nitric oxide scavenging activity at 100 ug/ml after 150 mins by Griess method relative to control. The gist of the method: as §2
The nature of assay [8]: Antioxidant activity assessed as hydrogen peroxide scavenging activity at 75 ug/ml relative to control.
Assay [9] has as its system Radical scavenging activity. Nature of the assay: Antioxidant activity assessed as DPPH free radical scavenging activity at 100 ug/ml after 30 mins by spectrophotometric analysis relative to control. The gist of the method: as §1
The nature of assay [10]: Antioxidant activity assessed as nitric oxide scavenging activity at 50 ug/ml after 150 mins by Griess method relative to control. The gist of the method: as §2

Consider `O=S(=O)(CC1=NCCS1)c1c(-c2ccccc2)noc1-c1ccccc1`, for which the inhibition result in [1], in assay [6] and in assay [9] was “inactive” each time. Moreover, the outcome in assay [2], in assay [3], in assay [5], in assay [7], in assay [8] and in assay [10] was inactive. In addition, the half-inhibitory concentration (IC50) (usually the midpoint of a concentration-inhibition curve) in assay [4] was “Not Active”.

As for `O=S(=O)(CC1=NCCS1)C1C(c2ccccc2)=NOC1c1ccccc1` (stereo not given), the inhibition result in assay [1], in assay [6] and in [9] was “inactive” in each case. Moreover, the result in [2], in [3], in assay [5], in [7], in assay [8] and in [10] was inactive. Besides, the half-maximal inhibitory concentration (IC50) result in assay [4] is listed as “Not Active”.

Turning to `COc1ccc(C2=NOC(c3ccc(C)cc3)C2S(=O)(=O)CC2=NCCO2)cc1` (stereo not given), the values for the inhibition in assay [1], in assay [6] and in [9] were 58.1%, 63.3% and 66.5%, respectively. The Activity in assay [2] was determined as 65.9%; in [3] it was 70.9%; in [5], 65.9%; in [7] it was 71.2%; in assay [8], 66.6%; in assay [10] it was 61.9%. Besides, the IC50 in assay [4] came to 75.16 µg/mL (≈ 181 µM).

Regarding `O=S(=O)(CC1=NCCS1)C1=NNCC1c1ccc(Cl)cc1` (stereo not given), the inhibition entry in assay [1], in assay [6] and in assay [9] was “inactive” in each case. Besides, the outcome in assay [2], in assay [3], in assay [5], in assay [7], in assay [8] and in assay [10] was inactive. Moreover, the IC50 result in [4] is recorded as “Not Active”.

`O=S(=O)(CC1=NCCS1)c1c(-c2ccccc2)nn(-c2ccccc2)c1-c1ccccc1`: the inhibition result in assay [1], in [6] and in assay [9] was “inactive” each time. The result in assay [2], in assay [3], in [5], in [7], in [8] and in [10] was inactive. In [4], the IC50 result is “Not Active”.

As to `Cc1ccc(-c2c[nH]nc2S(=O)(=O)CC2=NCCO2)cc1`, the inhibition (as a rule, the relative decrease from the control value, in per cent) in assay [1] turned out to be 59.8%; in assay [6] it was 63.7%; in assay [9], 69%. In addition, the Activity in assay [2] came to 63.5%; in [3], 65.5%; in assay [5], 60.7%; in assay [7], 65.2%; in assay [8] it was 62%; in [10] it was 59.4%. Further, the IC50 in assay [4] was 72.51 µg/mL (≈ 237 µM).

With `COc1ccc(-c2noc(-c3ccc(C)cc3)c2S(=O)(=O)CC2=NCCO2)cc1`, the inhibition was found to be 72.9% in [1], 75.8% in assay [6] and 79.7% in assay [9]. Also, the Activity was found to be 73% in assay [2]; 77.1% in assay [3]; 70% in assay [5]; 76.2% in [7]; 72% in [8]; 68.8% in assay [10]. In addition, the IC50 in assay [4] came to 62.76 µg/mL (≈ 152 µM).

`O=S(=O)(CC1=NCCO1)c1n[nH]cc1-c1ccc(Cl)cc1`: the inhibition entry in [1], in [6] and in assay [9] was “inactive” each time. Further, the result in assay [2], in [3], in assay [5], in assay [7], in assay [8] and in assay [10] was inactive. Moreover, the IC50 result in [4] was “Not Active”.

For the molecule `O=S(=O)(CC1=NCCO1)c1c(-c2ccc(Cl)cc2)noc1-c1ccc(Cl)cc1`, the inhibition entry in assay [1], in [6] and in [9] was “inactive” throughout. Moreover, the result in [2], in assay [3], in assay [5], in [7], in assay [8] and in assay [10] was inactive. In addition, the IC50 result in assay [4] is recorded as “Not Active”.

Take `Cc1ccc(-c2c[nH]nc2S(=O)(=O)CC2=NCCS2)cc1`: the inhibition entry in assay [1], in [6] and in [9] was “inactive” throughout. The outcome in [2], in assay [3], in assay [5], in assay [7], in assay [8] and in assay [10] was inactive. Besides, in assay [4], the IC50 entry is “Not Active”.

`O=S(=O)(CC1=NCCO1)c1c(-c2ccc(Cl)cc2)nn(-c2ccccc2)c1-c1ccc(Cl)cc1`: the inhibition result in assay [1], in assay [6] and in assay [9] was “inactive” in each case. Also, the outcome in [2], in assay [3], in assay [5], in assay [7], in [8] and in assay [10] was inactive. The IC50 entry in assay [4] is recorded as “Not Active”.

As for `O=S(=O)(CC1=NCCO1)C1C(c2ccc(Cl)cc2)=NOC1c1ccc(Cl)cc1` (stereo not given), the inhibition entry in assay [1], in assay [6] and in assay [9] was “inactive” in each case. Further, the outcome in assay [2], in [3], in [5], in assay [7], in assay [8] and in assay [10] was inactive. The IC50 result in assay [4] was “Not Active”.

On to `O=S(=O)(CC1=NCCS1)C1C(c2ccccc2)=NN(c2ccccc2)C1c1ccccc1` (stereo not given), for which the inhibition result in [1], in assay [6] and in assay [9] was “inactive” each time. Besides, the result in assay [2], in [3], in assay [5], in assay [7], in assay [8] and in assay [10] was inactive. Moreover, the IC50 result in [4] is “Not Active”.

Regarding `COc1ccc(C2=NOC(c3ccc(C)cc3)C2S(=O)(=O)CC2=NCCS2)cc1` (stereo not given), the inhibition is 46.8% in assay [1], 50.6% in assay [6] and 58.6% in [9]. For the same molecule, the Activity in assay [2] came out at 54.1%; in assay [3] it was 52.6%; in [5] it was 47.5%; in [7], 59.6%; in assay [8], 49.7%; in [10] it was 48.6%. Further, the IC50 in assay [4] turned out to be 85.38 µg/mL (≈ 198 µM).
